Assay [1] deals with T1, 3',5'-cyclic-AMP phosphodiesterase 4D (Homo sapiens, UniProt Q08499). In words: Inhibition of PDE4D2 (unknown origin) by preincubated for 30 mins before substrate addition and measured after 60 mins by IMAP TR-FRET phosphodiesterase evaluation assay. An outline of the steps:
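Purchased PDE4D2 at 5.0 pg/μL in IMAP buffer (10 mM Tris pH 7.2, 10 mM MgCl2, 0.05% NaN3, 1 mM DTT, 0.1% phosphate-free BSA). Compound or vehicle preincubated 30 min at RT, then FAM-cAMP added (200 nM final), 60 min at RT. Stopped with IMAP Tb binding reagent, 60 min at RT, fluorescence read. IC50 by four-parameter nonlinear fit, three independent replicates.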

Assay [2] addresses T1, 3',5'-cyclic-AMP phosphodiesterase 4D. Nature of the assay: Inhibition of human PDE4D2 catalytic domain (86 to 413 residues) expressed in Escherichia coli strain BL21 using [3H]cAMP as substrate after 15 mins by liquid scintillation counter analysis.

T1 sequence (Q08499 whole entry): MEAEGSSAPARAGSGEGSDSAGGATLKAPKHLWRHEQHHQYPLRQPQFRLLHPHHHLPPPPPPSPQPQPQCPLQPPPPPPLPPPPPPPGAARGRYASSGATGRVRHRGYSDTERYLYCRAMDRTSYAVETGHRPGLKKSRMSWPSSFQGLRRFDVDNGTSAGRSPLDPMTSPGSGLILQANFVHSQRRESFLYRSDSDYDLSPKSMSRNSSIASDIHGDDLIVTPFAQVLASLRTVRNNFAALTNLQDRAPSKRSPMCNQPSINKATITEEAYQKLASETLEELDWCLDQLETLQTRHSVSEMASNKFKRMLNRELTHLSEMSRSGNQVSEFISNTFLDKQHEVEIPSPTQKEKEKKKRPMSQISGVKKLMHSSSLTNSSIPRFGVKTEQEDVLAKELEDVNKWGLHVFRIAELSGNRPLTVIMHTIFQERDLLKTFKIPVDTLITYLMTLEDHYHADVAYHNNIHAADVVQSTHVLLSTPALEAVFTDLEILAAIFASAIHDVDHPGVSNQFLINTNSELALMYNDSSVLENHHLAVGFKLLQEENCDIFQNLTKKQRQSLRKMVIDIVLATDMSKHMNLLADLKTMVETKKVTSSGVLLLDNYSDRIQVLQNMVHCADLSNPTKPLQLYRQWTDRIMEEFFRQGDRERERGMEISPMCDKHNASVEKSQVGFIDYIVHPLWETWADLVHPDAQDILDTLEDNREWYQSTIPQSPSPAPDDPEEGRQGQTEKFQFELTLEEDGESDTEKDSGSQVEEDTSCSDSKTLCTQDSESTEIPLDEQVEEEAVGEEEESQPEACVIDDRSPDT

Broadly, the IC50 is the midpoint of a concentration-inhibition curve. In assay [1], `COc1ccc(C2(c3ccc(OC)cc3)c3cc(O)ccc3-c3ccc(CO)c(C#Cc4ccc(O)cc4)c32)cc1` gave an IC50 of 5.4 µM. On the same count and under the same terms, to `COCc1ccc2c(c1C#Cc1ccc(O)cc1)C(c1ccc(OC)cc1)(c1ccc(OC)cc1)c1cc(O)ccc1-2` belongs 2.8 µM. In the case of `COc1ccc(C2(c3ccc(OC)cc3)c3cc(O)ccc3-c3ccc(C=O)c(C#Cc4ccc(O)cc4)c32)cc1`, half-maximal inhibition in assay [2] (IC50) required 0.01 µM. Consider `COc1ccc(-c2c3ccc(OC)cc3c3c4c(ccc(-c5ccc(O)cc5)c24)[C@@H](c2ccc(O)cc2)OC3=O)cc1`, for which, in assay [1], the IC50 is above 30 µM. The molecule `COc1ccc([C@@]2(c3ccc(O)cc3)c3cc(O)ccc3-c3ccc(CO)c(C#Cc4ccc(O)cc4)c32)cc1` came in with an IC50 in assay [1] of 32.1 µM.

In assay [1], `COc1ccc(-c2c3ccc(OC)cc3c3c4c(ccc(-c5ccc(O)cc5)c24)C(=O)O[C@H]3c2ccc(O)cc2)cc1` registered an IC50 of 13.7 µM. Same read-out and setting: for `COCc1cc(O)c2c(c1C#Cc1ccc(O)cc1)C(c1ccc(O)cc1)(c1ccc(O)cc1)c1cc(O)ccc1-2` the value was 29.5 µM; for `COc1ccc([C@@]2(c3ccc(O)cc3)c3cc(O)ccc3-c3ccc(C)c(C#Cc4ccc(O)cc4)c32)cc1`, 19.5 µM. In assay [2], `O=C1C=CC(=C(c2ccc(O)cc2)c2c(-c3ccc(O)cc3)ccc(CO)c2C#Cc2ccc(O)cc2)C=C1` had a half-maximal inhibitory concentration (IC50) of 1 µM. On the same count and under the same terms, to `COc1ccc(C2(c3ccc(OC)cc3)c3cc(O)ccc3-c3cccc(C#Cc4ccc(O)cc4)c32)cc1` belongs 0.09 µM. In turn, `COCc1ccc2c(c1C#Cc1ccc(O)cc1)C(c1ccc(O)cc1)(c1ccc(O)cc1)c1cc(O)ccc1-2` displayed an IC50 in assay [1] of 23.2 µM. In assay [2], `OCc1ccc2c(c1C#Cc1ccc(O)cc1)C(c1ccc(O)cc1)(c1ccc(O)cc1)c1cc(O)ccc1-2` returned a half-inhibitory concentration (IC50) of 0.2 µM. As to `COc1ccc(C2(c3ccc(OC)cc3)c3cc(O)ccc3-c3ccc(C)c(C#Cc4ccc(O)cc4)c32)cc1`, the concentration for half-maximal inhibition (IC50) in assay [1] is 24.6 µM. In the case of `COCc1ccc2c(c1C#Cc1ccc(O)cc1)[C@](c1ccc(O)cc1)(c1ccc(OC)cc1)c1cc(O)ccc1-2`, the midpoint of inhibition in assay [1], the IC50, lay at 33.8 µM. In assay [2], `Oc1ccc(C#Cc2ccc(O)c3c2C(c2ccc(O)cc2)(c2ccc(O)cc2)c2cc(O)ccc2-3)cc1` returned an IC50 of 1.2 µM.

The values are drawn from ChEMBL document CHEMBL4339243, “Molecular Networking Reveals the Chemical Diversity of Selaginellin Derivatives, Natural Phosphodiesterase-4 Inhibitors from Selaginella tamariscina” (J Nat Prod, 2019).
